Assays:
Type in all cases: functional
MDA-MB-231 = assay: Anticancer activity against human MDA-MB-231 cells after 48 hrs; conditions: MDA-MB-231, 48 h
Outline: (§1)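 NCI Drug Evaluation Branch 60-cell-line screen across leukemia, melanoma, lung, colon, CNS, ovarian, renal, prostate and breast panels. The incubation period is 48 h. Parameters are derived from dose–response data: GI50 is the concentration giving 50% decrease in net growth, TGI is total growth inhibition, and LC50 is net 50% loss of initial cells. Values beyond the tested range are reported as greater or less than the maximum or minimum concentration.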

HT-29 = assay: Anticancer activity against human HT-29 cells after 48 hrs; conditions: HT-29, 48 h; outline: as §1
ACHN = assay: Anticancer activity against human ACHN cells after 48 hrs; outline: as §1
MDA-MB-468 = assay: Anticancer activity against human MDA-MB-468 cells after 48 hrs; conditions: MDA-MB-468, 48 h; outline: as §1
HL-60(TB) = assay: Anticancer activity against human HL-60(TB) cells after 48 hrs; conditions: HL-60, 48 h
Outline: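 NCI 60-cell-line panel protocol: cells exposed to compound for 48 h. Initial one-dose screen at 10⁻⁵ M. GI50 = concentration giving 50% decrease in net cell growth. TGI = concentration giving total growth inhibition. LC50 = concentration giving net 50% loss of initial cells at the end of incubation. A value not reached or exceeded is reported as greater or less than the highest or lowest concentration tested.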

SR = assay: Anticancer activity against human SR cells after 48 hrs
Outline: (§2)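 NCI 60-line panel protocol with a 48 h incubation. Per line: GI50 = concentration giving 50% decrease in net cell growth; TGI = total growth inhibition; LC50 = net 50% loss of initial cells. When the level was not reached or was exceeded, the value is given as greater or less than the highest or lowest concentration tested.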

HOP-92 = assay: Anticancer activity against human HOP92 cells after 48 hrs; conditions: HOP-92, 48 h; outline: as §1
DU-145 = assay: Anticancer activity against human DU145 cells after 48 hrs; conditions: DU-145, 48 h; outline: as §1
SF-295 = assay: Anticancer activity against human SF295 cells after 48 hrs; conditions: SF-295, 48 h; outline: as §2
CAKI-1 = assay: Anticancer activity against human Caki1 cells after 48 hrs; conditions: CAKI-1, 48 h; outline: as §1
BT-549 = assay: Anticancer activity against human BT549 cells after 48 hrs; conditions: BT-549, 48 h; outline: as §1
NCI-H522 = assay: Anticancer activity against human NCI-H522 cells after 48 hrs; conditions: NCI-H522, 48 h; outline: as §2
Malme-3M = assay: Anticancer activity against human MALME-3M cells after 48 hrs; outline: as §1
SN12C = assay: Anticancer activity against human SN12C cells after 48 hrs; outline: as §2
NCI-H322M = assay: Anticancer activity against human NCI-H322M cells after 48 hrs; outline: as §2
HOP-62 = assay: Anticancer activity against human HOP62 cells after 48 hrs; conditions: HOP-62, 48 h; outline: as §1
U-251 = assay: Anticancer activity against human U251 cells after 48 hrs; conditions: U-251, 48 h
Outline: (§3)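 NCI ~60 human tumour cell line panel with a 48 h incubation. GI50 is the concentration giving a 50% fall in net growth, TGI gives total growth inhibition, and LC50 gives a net 50% loss of initial cells. An effect not reached or exceeded is reported as greater or less than the highest or lowest concentration tested.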

RPMI-8226 = assay: Anticancer activity against human RPMI8226 cells after 48 hrs; conditions: RPMI-8226, 48 h; outline: as §2
TK-10 = assay: Anticancer activity against human TK10 cells after 48 hrs; conditions: TK-10, 48 h; outline: as §3
SK-MEL-5 = assay: Anticancer activity against human SK-MEL-5 cells after 48 hrs; conditions: SK-MEL-5, 48 h; outline: as §2
M14 = assay: Anticancer activity against human M14 cells after 48 hrs; conditions: M14, 48 h; outline: as §1
SNB-19 = assay: Anticancer activity against human SNB19 cells after 48 hrs; conditions: SNB-19, 48 h; outline: as §2
OVCAR-5 = assay: Anticancer activity against human OVCAR5 cells after 48 hrs; conditions: OVCAR-5, 48 h; outline: as §2
UO-31 = assay: Anticancer activity against human UO31 cells after 48 hrs; conditions: UO-31, 48 h; outline: as §3
HCT-116 = assay: Anticancer activity against human HCT116 cells after 48 hrs; conditions: HCT-116, 48 h; outline: as §1
PC-3 = assay: Anticancer activity against human PC3 cells after 48 hrs; conditions: PC-3, 48 h; outline: as §2
OVCAR-8 = assay: Anticancer activity against human OVCAR8 cells after 48 hrs; conditions: OVCAR-8, 48 h; outline: as §2
UACC-257 = assay: Anticancer activity against human UACC257 cells after 48 hrs; conditions: UACC-257, 48 h; outline: as §3
LOX IMVI = assay: Anticancer activity against human LOXIMVI cells after 48 hrs; outline: as §1
[1] = Anticancer activity against human Hs 578T cells after 48 hrs; outline: as §1
[2] = read-out: LC50 (the source's name)

COc1ccc(C2CC(c3cc(Cl)c(C)cc3O)=NN2c2ccc(S(N)(=O)=O)cc2)cc1OC (configuration not stated)
GI50 (MDA-MB-231): 3.81 µM | TGI (MDA-MB-231): 12.5 µM | CC50 (MDA-MB-231; [2]): 40.4 µM | GI50 (HT-29): 2.24 µM | TGI (HT-29): 6.48 µM | CC50 (HT-29; [2]): 36.9 µM | GI50 (ACHN): 3.15 µM | TGI (ACHN): 12.2 µM | CC50 (ACHN; [2]): > 100 µM | GI50 (MDA-MB-468): 2.58 µM | TGI (MDA-MB-468): 9.51 µM | CC50 (MDA-MB-468; [2]): > 100 µM | GI50 (HL-60(TB)): 3.42 µM | LC50 (HL-60(TB)): > 100 µM | TGI (HL-60(TB)): 100 µM | GI50 (SR): 2.82 µM | LC50 (concentration killing 50% of initial cells) (SR): > 100 µM | GI50 (HOP-92): 1.81 µM | TGI (HOP-92): 7.42 µM | CC50 (HOP-92; [2]): > 100 µM | GI50 (DU-145): 4.49 µM | LC50 (concentration causing net 50% loss of initial cells) (DU-145): > 100 µM | TGI (DU-145): 21.7 µM | GI50 (SF-295): 2.7 µM | LC50 (concentration giving net 50% loss of initial cells) (SF-295): 0.34 µM | TGI (SF-295): 6.24 µM | GI50 (CAKI-1): 2.78 µM | LC50 (concentration giving 50% net loss of initial cells) (CAKI-1): > 100 µM | GI50 (BT-549): 3.03 µM | TGI (BT-549): 13.4 µM | CC50 (BT-549; [2]): 95.6 µM | GI50 (NCI-H522): 2.95 µM | LC50 (concentration killing 50% of initial cells) (NCI-H522): 69.3 µM | TGI (NCI-H522): 9.61 µM | GI50 (Malme-3M): 3.65 µM | TGI (Malme-3M): 24.6 µM | CC50 (Malme-3M; [2]): > 100 µM | GI50 (SN12C): 3.7 µM | LC50 (SN12C): > 100 µM | TGI (SN12C): 30 µM | GI50 (NCI-H322M): 4.45 µM | LC50 (net 50% loss of initial cells) (NCI-H322M): > 100 µM | TGI (NCI-H322M): 39.7 µM | GI50 (HOP-62): 3.92 µM | LC50 (concentration for 50% net loss of initial cells) (HOP-62): 52.4 µM | TGI (HOP-62): 14.1 µM | GI50 (U-251): 3.71 µM | TGI (U-251): 14 µM | CC50 (U-251; [2]): 48.2 µM | GI50 (RPMI-8226): 4.1 µM | LC50 (concentration for net 50% loss of initial cells) (RPMI-8226): > 100 µM | TGI (RPMI-8226): 100 µM | GI50 (TK-10): 3.97 µM | LC50 (TK-10): > 100 µM | TGI (TK-10): 18.4 µM | GI50 (SK-MEL-5): 4.28 µM | LC50 (SK-MEL-5): 39.7 µM | TGI (SK-MEL-5): 15.2 µM | GI50 (M14): 2.61 µM | TGI (M14): 7.26 µM | CC50 (M14; [2]): 38.3 µM | GI50 (SNB-19): 5.53 µM | TGI (SNB-19): 89.3 µM | CC50 (SNB-19; [2]): > 100 µM | GI50 (OVCAR-5): 2.25 µM | LC50 (OVCAR-5): 27.8 µM | TGI (OVCAR-5): 6.36 µM | GI50 (UO-31): 3.3 µM | CC50 (UO-31; [2]): > 100 µM | GI50 (HCT-116): 1.72 µM | TGI (HCT-116): 4.36 µM | CC50 (HCT-116; [2]): 12.4 µM | GI50 (PC-3): 2.61 µM | TGI (PC-3): 13.7 µM | CC50 (PC-3; [2]): > 100 µM | GI50 (OVCAR-8): 3.39 µM | TGI (OVCAR-8): 17.9 µM | CC50 (OVCAR-8; [2]): > 100 µM | GI50 (UACC-257): 4.22 µM | LC50 (UACC-257): > 100 µM | TGI (UACC-257): 19.7 µM | GI50 (LOX IMVI): 3.35 µM | TGI (LOX IMVI): 11 µM | CC50 (LOX IMVI; [2]): 37.4 µM | GI50 [1]: 3.29 µM | TGI [1]: 34.3 µM | CC50 [1, 2]: > 100 µM
